Data: ChEMBL document CHEMBL4627351, “Synthesis, biological evaluation and structure-activity relationships of 5-arylidene tetramic acids with antibacterial activity against methicillin-resistant Staphylococcus aureus” (Bioorg Med Chem Lett, 2020)
Values after ≈ are worked out from the molar mass of the structure shown.

Experiments:
[1] = Cytotoxicity against human HEK293 cells; format: cell-based
[2] = system: Staphylococcus aureus; test: Antibacterial activity against methicillin-resistant Staphylococcus aureus ATCC 43300 assessed as reduction in bacterial growth at 32 ug/ml by CLSI protocol based broth microdilution method relative to control; format: functional
Summary of the method: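 Primary single-concentration broth screen at 32 µg/mL in duplicate (n = 2) against MRSA ATCC 43300. Mean % growth inhibition was calculated relative to growth and media controls.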

[3] = system: Erythrocyte; test: Hemolytic activity against human RBC; format: ADME, cell-based
[4] = system: Staphylococcus aureus; test: Antibacterial activity against methicillin-resistant Staphylococcus aureus ATCC 43300 assessed as reduction in bacterial growth by CLSI protocol based broth microdilution method; format: functional
Summary of the method: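 Dose-response broth assay in duplicate, 8 points from 0.25 to 32 µg/mL, against MRSA ATCC 43300, with a positive antibiotic control. MIC is the lowest concentration giving full growth inhibition, per CLSI guidelines.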

Q: Which results are given for `CC(=O)C1=C(O)/C(=C/c2ccc(C(F)(F)F)cc2)N(C(C)=O)C1=O`?
A: CC50 [1]: > 32 µg/mL; inhibition at 32 µg/mL [2]: 61.7%; HC10 [3]: > 32 µg/mL; MIC [4]: > 32 µg/mL

Q: Which inhibition at 32 µg/mL [2] does the source give for `CC(=O)C1=C(O)/C(=C/c2ccc(Cl)cc2)N(C(C)=O)C1=O` here?
A: 45.1%

Q: For `CCCCCCCCCCCCCCCC(=O)C1=C(O)/C(=C/c2ccccc2)N(C(C)=O)C1=O`, which CC50 [1] is on record?
A: > 32 µg/mL

Q: What about the HC10 [3] of the same molecule?
A: > 32 µg/mL

Q: And the MIC [4]?
A: 4 µg/mL (≈ 8.55 µM)

Q: For `CCCC(=O)C1=C(O)/C(=C/c2ccc(OC)cc2)N(C(C)=O)C1=O`, which CC50 [1] is on record?
A: > 32 µg/mL

Q: And the inhibition at 32 µg/mL [2]?
A: 73.1 to 99.2%

Q: What about the HC10 [3] of the same molecule?
A: > 32 µg/mL

Q: What about the MIC [4] of the same molecule?
A: 32 µg/mL (≈ 97.2 µM)

Q: Which results are given for `CCCCCCCCCCCCCC(=O)C1=C(O)/C(=C/c2ccccc2)N(C(C)=O)C1=O`?
A: CC50 [1]: > 32 µg/mL; HC10 [3]: > 32 µg/mL; MIC [4]: 4 µg/mL (≈ 9.1 µM)

Q: Which results are given for `CCCC(=O)C1=C(O)/C(=C/c2ccccc2)N(C(C)=O)C1=O`?
A: CC50 [1]: > 32 µg/mL; inhibition at 32 µg/mL [2]: 73.1 to 99.2%; HC10 [3]: > 32 µg/mL; MIC [4]: 32 µg/mL (≈ 107 µM)

Q: For `CC(=O)C1=C(O)/C(=C/c2ccc([N+](=O)[O-])cc2)N(C(C)=O)C1=O`, which inhibition at 32 µg/mL [2] is on record?
A: 38.6%

Q: Which CC50 [1] does the source give for `CCCCCCCC(=O)C1=C(O)/C(=C/c2ccccc2)N(C(C)=O)C1=O` here?
A: > 32 µg/mL

Q: What about the HC10 [3] of the same molecule?
A: > 32 µg/mL

Q: What about the MIC [4] of the same molecule?
A: 4 µg/mL (≈ 11.3 µM)

Q: With `CC(=O)C1=C(O)/C(=C/c2ccccc2)N(C(C)=O)C1=O` as the molecule, how does the CC50 [1] read?
A: > 32 µg/mL

Q: And the inhibition at 32 µg/mL [2]?
A: 22.9 to 25.5%

Q: What about the HC10 [3] of the same molecule?
A: > 32 µg/mL

Q: And the MIC [4]?
A: > 32 µg/mL

Q: For `CCCCCCCCCC(=O)C1=C(O)/C(=C/c2ccccc2)N(C(C)=O)C1=O`, which CC50 [1] is on record?
A: > 32 µg/mL

Q: What about the HC10 [3] of the same molecule?
A: 20.4 µg/mL

Q: And the MIC [4]?
A: 4 µg/mL (≈ 10.4 µM)

Q: Which inhibition at 32 µg/mL [2] does the source give for `CC(=O)N1C(=O)C(C(=O)c2ccccc2)=C(O)/C1=C/c1ccccc1` here?
A: 73.1 to 99.2%
